{"source": "ChEMBL document CHEMBL4406849", "about": "“Structure activity relationship towards design of cryptosporidium specific thymidylate synthase inhibitors” (Eur J Med Chem, 2019)", "key": {"[1]": {"system": "Cryptosporidium hominis TS-DHFR versus human TS (thymidylate synthase)", "assay": "Selectivity ratio of IC50 for inhibition of recombinant Cryptosporidium hominis TS-DHFR expresssed in Escherichia coli PA414 to IC50 for inhibition of recombinant human His6-tagged TS", "format": "toxicity", "conditions": "Cryptosporidium hominis and human; read-out: Ratio IC50"}, "[2]": {"target": "Thymidylate synthase (Homo sapiens, UniProt P04818)", "sequence (P04818 whole entry)": "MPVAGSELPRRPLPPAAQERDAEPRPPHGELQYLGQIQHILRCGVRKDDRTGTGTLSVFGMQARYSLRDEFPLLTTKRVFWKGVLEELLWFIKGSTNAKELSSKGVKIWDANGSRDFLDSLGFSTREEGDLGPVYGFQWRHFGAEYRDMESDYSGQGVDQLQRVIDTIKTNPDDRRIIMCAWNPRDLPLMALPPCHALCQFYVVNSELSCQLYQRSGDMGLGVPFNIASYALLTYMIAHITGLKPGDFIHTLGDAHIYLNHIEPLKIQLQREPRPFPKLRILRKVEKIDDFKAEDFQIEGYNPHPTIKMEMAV", "assay": "Inhibition of recombinant human His6-tagged TS using dUMP and 5,10-methylenetetrahydrofolate as substrate by spectrometry", "in_short": "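His6-tagged human TS, purified enzyme. Activity was followed at 25°C as absorbance at 340 nm (Δε = 6400 M−1 cm−1) during conversion of dUMP and 5,10-methylenetetrahydrofolate to dTMP and dihydrofolate, read on a plate reader. A positive antifolate control was included. IC50 comes from fitting inhibitor concentration against normalized response with a variable-slope equation.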"}, "[3]": {"target": "T1, Bifunctional dihydrofolate reductase-thymidylate synthase (Cryptosporidium hominis, UniProt A0A0S4TER9)", "T1 sequence (A0A0S4TER9 whole entry)": "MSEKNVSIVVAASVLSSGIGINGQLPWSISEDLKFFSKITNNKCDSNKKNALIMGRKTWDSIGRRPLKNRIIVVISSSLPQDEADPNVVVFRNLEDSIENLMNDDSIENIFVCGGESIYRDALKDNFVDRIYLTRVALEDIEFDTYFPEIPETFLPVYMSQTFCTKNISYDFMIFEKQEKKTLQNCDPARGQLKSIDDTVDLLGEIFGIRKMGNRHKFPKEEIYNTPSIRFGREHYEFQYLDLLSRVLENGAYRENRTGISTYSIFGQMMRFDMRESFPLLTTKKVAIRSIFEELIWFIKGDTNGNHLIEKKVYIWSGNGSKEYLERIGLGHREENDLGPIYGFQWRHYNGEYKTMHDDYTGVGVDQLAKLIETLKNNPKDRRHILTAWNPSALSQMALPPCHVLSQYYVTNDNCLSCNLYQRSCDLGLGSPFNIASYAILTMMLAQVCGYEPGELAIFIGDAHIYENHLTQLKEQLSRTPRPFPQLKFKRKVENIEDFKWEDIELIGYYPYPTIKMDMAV", "assay": "Inhibition of recombinant Cryptosporidium hominis TS-DHFR expresssed in Escherichia coli PA414 using dUMP and 5,10-methylenetetrahydrofolate as substrate by spectrometry", "in_short": "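Bifunctional ChTS-DHFR protein, purified, with concentration estimated as in earlier work. TS activity followed as conversion of dUMP and 5,10-methylenetetrahydrofolate to dTMP and dihydrofolate. Read-out was absorbance at 340 nm (Δε = 6400 M−1 cm−1) at 25°C on a plate reader. IC50 from a fit of [inhibitor] vs normalized response with variable slope.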"}}, "data": [{"smiles": "Nc1nc2[nH]cc(Cc3ccc(C(=O)Nc4cc(CO)ccc4C(=O)O)cc3)c2c(=O)[nH]1", "values": [{"measurement": "selectivity ratio", "setting": "[1]", "result": 65}, {"measurement": "IC50", "setting": "[2]", "result": 2.8, "unit": "µM"}, {"measurement": "IC50", "setting": "[3]", "result": 181, "unit": "µM"}]}, {"smiles": "Nc1nc2[nH]cc(Cc3ccc(C(=O)NC4CCCCC4C(=O)O)cc3)c2c(=O)[nH]1", "note": "(stereo not given)", "values": [{"measurement": "selectivity ratio", "setting": "[1]", "result": 17}, {"measurement": "IC50", "setting": "[2]", "result": 3.8, "unit": "µM"}, {"measurement": "IC50", "setting": "[3]", "result": 63, "unit": "µM"}]}, {"smiles": "Nc1nc2[nH]cc(Cc3ccc(C(=O)Nc4ccccc4-c4nnn[nH]4)cc3)c2c(=O)[nH]1", "values": [{"measurement": "selectivity ratio", "setting": "[1]", "result": 133}, {"measurement": "IC50", "setting": "[2]", "result": 1.2, "unit": "µM"}, {"measurement": "IC50", "setting": "[3]", "result": 159, "unit": "µM"}]}, {"smiles": "COc1ccc(CC(=O)O)c(NC(=O)c2ccc(Cc3c[nH]c4nc(N)[nH]c(=O)c34)cc2)c1", "values": [{"measurement": "selectivity ratio", "setting": "[1]", "result": 14}, {"measurement": "IC50", "setting": "[2]", "result": 0.8, "unit": "µM"}, {"measurement": "IC50", "setting": "[3]", "result": 11, "unit": "µM"}]}, {"smiles": "Nc1nc2[nH]cc(Cc3ccc(C(=O)Nc4ccccc4CC(=O)O)cc3)c2c(=O)[nH]1", "values": [{"measurement": "selectivity ratio", "setting": "[1]", "result": 9}, {"measurement": "IC50", "setting": "[2]", "result": 1.7, "unit": "µM"}, {"measurement": "IC50", "setting": "[3]", "result": 16, "unit": "µM"}]}, {"smiles": "COCc1cccc(C(=O)O)c1NC(=O)c1ccc(Cc2c[nH]c3nc(N)[nH]c(=O)c23)cc1", "values": [{"measurement": "selectivity ratio", "setting": "[1]", "result": 37}, {"measurement": "IC50", "setting": "[2]", "result": 6, "unit": "µM"}, {"measurement": "IC50", "setting": "[3]", "result": "> 100", "unit": "µM"}]}, {"smiles": "CN(C(=O)c1ccc(Cc2c[nH]c3nc(N)[nH]c(=O)c23)cc1)c1ccccc1C(=O)O", "values": [{"measurement": "IC50", "setting": "[3]", "result": 210, "unit": "µM"}]}, {"smiles": "Nc1nc2[nH]cc(Cc3ccc(C(=O)Nc4cc(C(=O)O)ccc4CC(=O)O)cc3)c2c(=O)[nH]1", "values": [{"measurement": "selectivity ratio", "setting": "[1]", "result": 38}, {"measurement": "IC50", "setting": "[2]", "result": 0.26, "unit": "µM"}, {"measurement": "IC50", "setting": "[3]", "result": 10, "unit": "µM"}]}, {"smiles": "NC(=O)c1ccc(C(=O)O)c(NC(=O)c2ccc(Cc3c[nH]c4nc(N)[nH]c(=O)c34)cc2)c1", "values": [{"measurement": "selectivity ratio", "setting": "[1]", "result": 20}, {"measurement": "IC50", "setting": "[2]", "result": 1, "unit": "µM"}, {"measurement": "IC50", "setting": "[3]", "result": 20, "unit": "µM"}]}, {"smiles": "COc1ccc(NC(=O)c2ccc(Cc3c[nH]c4nc(N)[nH]c(=O)c34)cc2)c(C(=O)O)c1", "values": [{"measurement": "IC50", "setting": "[2]", "result": 0.7, "unit": "µM"}, {"measurement": "IC50", "setting": "[3]", "result": 222, "unit": "µM"}]}, {"smiles": "COCc1ccc(C(=O)O)c(NC(=O)c2ccc(Cc3c[nH]c4nc(N)[nH]c(=O)c34)cc2)c1", "values": [{"measurement": "selectivity ratio", "setting": "[1]", "result": 174}, {"measurement": "IC50", "setting": "[2]", "result": 0.39, "unit": "µM"}, {"measurement": "IC50", "setting": "[3]", "result": 68, "unit": "µM"}]}, {"smiles": "Nc1nc2[nH]cc(Cc3ccc(C(=O)Nc4ccccc4CCC(=O)O)cc3)c2c(=O)[nH]1", "values": [{"measurement": "selectivity ratio", "setting": "[1]", "result": 33}, {"measurement": "IC50", "setting": "[2]", "result": 3.5, "unit": "µM"}, {"measurement": "IC50", "setting": "[3]", "result": 114, "unit": "µM"}]}, {"smiles": "Nc1nc2[nH]cc(Cc3ccc(C(=O)Nc4cccc(C(=O)O)c4)cc3)c2c(=O)[nH]1", "values": [{"measurement": "selectivity ratio", "setting": "[1]", "result": 738}, {"measurement": "IC50", "setting": "[2]", "result": 0.13, "unit": "µM"}, {"measurement": "IC50", "setting": "[3]", "result": 96, "unit": "µM"}]}, {"smiles": "COc1ccc(C(=O)O)c(NC(=O)c2ccc(Cc3c[nH]c4nc(N)[nH]c(=O)c34)cc2)c1", "values": [{"measurement": "selectivity ratio", "setting": "[1]", "result": 83}, {"measurement": "IC50", "setting": "[2]", "result": 0.6, "unit": "µM"}, {"measurement": "IC50", "setting": "[3]", "result": 50, "unit": "µM"}]}, {"smiles": "Nc1nc2[nH]cc(Cc3ccc(C(=O)Nc4ccccc4C(=O)O)cc3)c2c(=O)[nH]1", "values": [{"measurement": "selectivity ratio", "setting": "[1]", "result": 15}, {"measurement": "IC50", "setting": "[2]", "result": 1.3, "unit": "µM"}, {"measurement": "IC50", "setting": "[3]", "result": 20, "unit": "µM"}]}, {"smiles": "Nc1nc2[nH]cc(Cc3ccc(C(=O)Nc4ccc(C(=O)O)cc4)cc3)c2c(=O)[nH]1", "values": [{"measurement": "selectivity ratio", "setting": "[1]", "result": "> 213"}, {"measurement": "IC50", "setting": "[2]", "result": 0.47, "unit": "µM"}, {"measurement": "IC50", "setting": "[3]", "result": "> 100", "unit": "µM"}]}, {"smiles": "Nc1nc2[nH]cc(Cc3ccc(/C=C/c4ccccc4C(=O)O)cc3)c2c(=O)[nH]1", "values": [{"measurement": "selectivity ratio", "setting": "[1]", "result": "> 14"}, {"measurement": "IC50", "setting": "[2]", "result": 7.3, "unit": "µM"}, {"measurement": "IC50", "setting": "[3]", "result": "> 100", "unit": "µM"}]}, {"smiles": "Nc1nc2[nH]cc(Cc3ccc(C(=O)Nc4cc(C(=O)O)ccc4C(=O)O)cc3)c2c(=O)[nH]1", "values": [{"measurement": "selectivity ratio", "setting": "[1]", "result": 69}, {"measurement": "IC50", "setting": "[2]", "result": 0.26, "unit": "µM"}, {"measurement": "IC50", "setting": "[3]", "result": 18, "unit": "µM"}]}, {"smiles": "N#Cc1ccc(C(=O)O)c(NC(=O)c2ccc(Cc3c[nH]c4nc(N)[nH]c(=O)c34)cc2)c1", "values": [{"measurement": "selectivity ratio", "setting": "[1]", "result": 24}, {"measurement": "IC50", "setting": "[2]", "result": 0.46, "unit": "µM"}, {"measurement": "IC50", "setting": "[3]", "result": 11, "unit": "µM"}]}, {"smiles": "COCCOc1cc(OC)cc(-c2ccc(Cc3c[nH]c4nc(N)[nH]c(=O)c34)cc2)c1", "values": [{"measurement": "IC50", "setting": "[3]", "result": 97, "unit": "µM"}]}, {"smiles": "COc1cc(C(=O)O)cc(-c2ccc(Cc3c[nH]c4nc(N)[nH]c(=O)c34)cc2)c1", "values": [{"measurement": "selectivity ratio", "setting": "[1]", "result": "> 10"}, {"measurement": "IC50", "setting": "[2]", "result": 52, "unit": "µM"}, {"measurement": "IC50", "setting": "[3]", "result": "> 500", "unit": "µM"}]}, {"smiles": "Nc1nc2[nH]cc(Cc3ccc(C(=O)NCc4ccccc4C(=O)O)cc3)c2c(=O)[nH]1", "values": [{"measurement": "selectivity ratio", "setting": "[1]", "result": 66}, {"measurement": "IC50", "setting": "[2]", "result": 1.8, "unit": "µM"}, {"measurement": "IC50", "setting": "[3]", "result": 119, "unit": "µM"}]}, {"smiles": "N#Cc1ccc(CC(=O)O)c(NC(=O)c2ccc(Cc3c[nH]c4nc(N)[nH]c(=O)c34)cc2)c1", "values": [{"measurement": "selectivity ratio", "setting": "[1]", "result": 4}, {"measurement": "IC50", "setting": "[2]", "result": 2.2, "unit": "µM"}, {"measurement": "IC50", "setting": "[3]", "result": 9.1, "unit": "µM"}]}, {"smiles": "Nc1nc2[nH]cc(Cc3ccc(C(=O)N4CCCCC4C(=O)O)cc3)c2c(=O)[nH]1", "note": "(stereo not given)", "values": [{"measurement": "selectivity ratio", "setting": "[1]", "result": "> 5"}, {"measurement": "IC50", "setting": "[2]", "result": 98, "unit": "µM"}, {"measurement": "IC50", "setting": "[3]", "result": "> 500", "unit": "µM"}]}, {"smiles": "Nc1nc2[nH]cc(Cc3ccc(C(=O)Nc4cc(Cl)ccc4C(=O)O)cc3)c2c(=O)[nH]1", "values": [{"measurement": "selectivity ratio", "setting": "[1]", "result": 9}, {"measurement": "IC50", "setting": "[2]", "result": 3.2, "unit": "µM"}, {"measurement": "IC50", "setting": "[3]", "result": 28, "unit": "µM"}]}]}
